Data: PubChem BioAssay AID493015 (Southern Research Specialized Biocontainment Screening …, 2011)
Calls of active or inactive are those of the source.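 Rule for the calls: active = cell viability under 70% at any tested dose, a measure not printed in our tables; inactive = the rest.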

System: HEp-2 cells, viability, luminescence (cytotoxicity counter-screen)
Assay: HEp-2 cell cytotoxicity, dose response, cytotoxicity control for RSV inhibitor project, synthesized compounds, set 4 (AID 493015)
In short: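 Assay system: HEp-2 cells / Medium: DMEM/F12 plus heat-inactivated FBS / Dosing: 8-point 1:2 series, 50–0.39 µM, 0.5% DMSO / Schedule: 6-day compound exposure, 37 °C / Detection: CellTiter-Glo luminescence / Replicates: each concentration tested in triplicate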

Row | SMILES | CC50
1 | Cc1ccc2c(c1)CCN2C(=O)[C@@H]1CCCN1S(=O)(=O)c1cccc2cccnc12 | 18.1 µM
2 | CC(C)c1ccccc1NC(=O)[C@@H]1CCCN1S(=O)(=O)c1cccc2cccnc12 | 16.5 µM
3 | Cc1cccc(NC(=O)[C@@H]2CCCN2S(=O)(=O)c2cccc3cccnc23)c1 | 27.6 µM
4 | COc1ccccc1CNC(=O)C1CCN(S(=O)(=O)c2cccc3nonc23)CC1 | > 50 µM (inactive)
5 | O=C(Nc1ccccc1)[C@@H]1CCCN1S(=O)(=O)c1cccc2cccnc12 | 49 µM
